Experimental data taken from ChEMBL document CHEMBL2440064, “Synthesis and biological evaluation of 2-amino-5-aryl-3-benzylthiopyridine scaffold based potent c-Met inhibitors” (Bioorg Med Chem, 2013).
Activity calls are given as the source filed them. The rule behind the calls is not given here.

Assays:
[1] = Volume of distribution in rat at 2 mg/kg, iv and 10 mg/kg, po; assay type: ADME, organism-based; conditions: in vivo
In short: (§1)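 Rats given a single iv dose (2 mg/kg) or a single po dose (10 mg/kg).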

[2] = Oral bioavailability in rat at 10 mg/kg; assay type: ADME, organism-based; conditions: in vivo; in short: as §1
[3] = Clearance in rat at 2 mg/kg, iv and 10 mg/kg, po; assay type: ADME, organism-based; conditions: in vivo
In short: (§2)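 Rat pharmacokinetics after a single intravenous dose (2 mg/kg) and a single oral dose (10 mg/kg).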

[4] = Half life in rat at 2 mg/kg, iv and 10 mg/kg, po; assay type: ADME, organism-based; conditions: in vivo; in short: as §2
Mus musculus = experiment: Toxicity in mouse allografted with mouse NIH/3T3 cells assessed as decrease in body weight at 100 mg/kg, po qd administered for 2 weeks measured twice per week; assay type: organism-based, NIH3T3; design: dose 100 mg/kg, route oral; conditions: in vivo, 336 h
In short: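 Tumor fragments of 1 mm³ implanted s.c. in the right flank of nude mice with a trocar. Mice randomized once tumors reached 100–150 mm³. Oral dosing 7 days/week for 2 weeks; vehicle-only controls. Tumors measured twice weekly by microcaliper; body weight monitored.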

[5] = target: T1, Hepatocyte growth factor receptor (Homo sapiens, UniProt P08581); experiment: Inhibition of c-Met in gefitinib-resistant human HCC827 cells assessed as inhibition of AKT phosphorylation at 0.5 uM after 2 hrs by Western blotting analysis in presence of gefitinib; assay type: cell-based
T1 sequence (P08581 whole entry): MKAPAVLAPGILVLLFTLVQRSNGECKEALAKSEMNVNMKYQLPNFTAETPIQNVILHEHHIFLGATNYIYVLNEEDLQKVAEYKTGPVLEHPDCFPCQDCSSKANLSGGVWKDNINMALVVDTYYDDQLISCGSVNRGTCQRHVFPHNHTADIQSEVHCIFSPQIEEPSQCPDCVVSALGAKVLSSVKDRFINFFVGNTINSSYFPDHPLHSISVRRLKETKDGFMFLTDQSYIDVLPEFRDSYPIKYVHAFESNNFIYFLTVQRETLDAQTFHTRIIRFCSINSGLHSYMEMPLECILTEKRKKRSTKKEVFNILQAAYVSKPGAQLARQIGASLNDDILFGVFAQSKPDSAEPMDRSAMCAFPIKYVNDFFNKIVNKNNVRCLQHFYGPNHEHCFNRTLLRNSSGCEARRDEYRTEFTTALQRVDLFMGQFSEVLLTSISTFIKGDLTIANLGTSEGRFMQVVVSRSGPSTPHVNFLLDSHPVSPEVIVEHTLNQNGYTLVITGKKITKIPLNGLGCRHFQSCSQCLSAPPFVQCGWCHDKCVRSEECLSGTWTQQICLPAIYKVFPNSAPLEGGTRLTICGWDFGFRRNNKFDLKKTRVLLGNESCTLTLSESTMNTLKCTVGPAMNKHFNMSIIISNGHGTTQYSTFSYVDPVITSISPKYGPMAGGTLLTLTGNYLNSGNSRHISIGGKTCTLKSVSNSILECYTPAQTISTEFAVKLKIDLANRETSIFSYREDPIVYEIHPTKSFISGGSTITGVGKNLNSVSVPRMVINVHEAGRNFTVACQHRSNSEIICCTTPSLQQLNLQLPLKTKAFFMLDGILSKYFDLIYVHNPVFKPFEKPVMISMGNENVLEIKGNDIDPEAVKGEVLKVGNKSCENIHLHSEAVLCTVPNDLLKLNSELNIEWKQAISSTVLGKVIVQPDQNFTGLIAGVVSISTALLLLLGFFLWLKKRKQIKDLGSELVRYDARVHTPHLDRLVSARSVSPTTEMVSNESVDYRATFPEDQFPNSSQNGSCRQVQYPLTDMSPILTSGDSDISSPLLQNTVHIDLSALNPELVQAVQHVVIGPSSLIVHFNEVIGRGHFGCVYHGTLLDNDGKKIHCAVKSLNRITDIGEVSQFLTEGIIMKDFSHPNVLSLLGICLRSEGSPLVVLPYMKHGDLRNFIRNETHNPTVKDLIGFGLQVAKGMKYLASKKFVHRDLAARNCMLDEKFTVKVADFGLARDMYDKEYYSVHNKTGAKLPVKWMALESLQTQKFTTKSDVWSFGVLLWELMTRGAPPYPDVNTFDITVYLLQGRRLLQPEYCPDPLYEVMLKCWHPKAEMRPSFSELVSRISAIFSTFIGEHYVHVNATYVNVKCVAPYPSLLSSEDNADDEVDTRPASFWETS
In short: (§3)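 Cells grown to exponential phase, treated with compound 2 h at 37°C, lysed in 1× SDS sample buffer, resolved on 10% SDS-PAGE and transferred to nitrocellulose for immunoblotting.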

[6] = target: T1, Hepatocyte growth factor receptor; experiment: Inhibition of c-Met in human HCC827/GR5 cells assessed as potentiation of gefitinib-induced cell growth inhibition at 0.5 uM after 72 hrs; assay type: cell-based
[7] = target: Hepatocyte growth factor receptor (Canis lupus familiaris) (UniProt Q75ZY9); experiment: Inhibition of c-Met in MDCK cells assessed as HGF-induced cell motility at 0.3 to 3 uM after 1 to 10 hrs by wound-healing assay; assay type: cell-based
Sequence of Hepatocyte growth factor receptor (Canis lupus familiaris) (Q75ZY9 whole entry): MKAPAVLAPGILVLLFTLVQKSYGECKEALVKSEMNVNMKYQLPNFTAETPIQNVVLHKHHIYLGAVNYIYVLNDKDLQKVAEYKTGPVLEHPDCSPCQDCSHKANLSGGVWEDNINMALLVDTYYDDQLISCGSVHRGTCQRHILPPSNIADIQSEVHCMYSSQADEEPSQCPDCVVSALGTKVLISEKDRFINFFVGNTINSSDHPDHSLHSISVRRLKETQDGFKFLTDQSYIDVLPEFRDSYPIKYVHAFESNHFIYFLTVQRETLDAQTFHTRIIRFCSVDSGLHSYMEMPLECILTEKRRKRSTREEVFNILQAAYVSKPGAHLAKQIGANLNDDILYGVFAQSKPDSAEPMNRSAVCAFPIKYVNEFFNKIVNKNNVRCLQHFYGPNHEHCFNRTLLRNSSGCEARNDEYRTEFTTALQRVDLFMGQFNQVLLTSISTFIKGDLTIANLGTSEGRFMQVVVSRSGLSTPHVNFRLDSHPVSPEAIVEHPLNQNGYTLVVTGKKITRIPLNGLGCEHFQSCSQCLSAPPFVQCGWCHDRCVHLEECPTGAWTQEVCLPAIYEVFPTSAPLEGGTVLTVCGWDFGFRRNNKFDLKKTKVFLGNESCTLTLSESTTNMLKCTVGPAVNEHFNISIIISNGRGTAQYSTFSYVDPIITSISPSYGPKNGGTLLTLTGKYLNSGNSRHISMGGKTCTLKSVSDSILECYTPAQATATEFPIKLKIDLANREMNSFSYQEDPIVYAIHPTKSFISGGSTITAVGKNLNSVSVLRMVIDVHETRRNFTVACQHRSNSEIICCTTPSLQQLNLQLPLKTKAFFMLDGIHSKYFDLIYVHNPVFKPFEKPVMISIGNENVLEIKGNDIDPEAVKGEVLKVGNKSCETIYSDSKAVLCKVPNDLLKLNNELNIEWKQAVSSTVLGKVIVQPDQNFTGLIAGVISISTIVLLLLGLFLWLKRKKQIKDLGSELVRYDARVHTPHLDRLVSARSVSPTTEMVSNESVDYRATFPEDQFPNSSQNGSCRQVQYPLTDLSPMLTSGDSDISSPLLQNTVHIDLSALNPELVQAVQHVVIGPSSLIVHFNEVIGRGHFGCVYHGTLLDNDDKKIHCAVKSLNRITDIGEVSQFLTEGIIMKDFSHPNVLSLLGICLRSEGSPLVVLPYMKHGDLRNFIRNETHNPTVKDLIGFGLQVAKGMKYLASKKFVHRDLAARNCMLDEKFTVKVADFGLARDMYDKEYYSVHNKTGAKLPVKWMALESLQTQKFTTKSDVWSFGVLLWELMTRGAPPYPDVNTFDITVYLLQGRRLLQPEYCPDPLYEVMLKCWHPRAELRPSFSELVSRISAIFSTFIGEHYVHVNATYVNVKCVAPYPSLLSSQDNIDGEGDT
In short: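 MDCK monolayers in 12-well plates, pre-incubated 30 min serum-free. Scratch wound made with micropipette and washed, then compound added with or without 50 ng/mL recombinant human HGF at 37°C. Phase-contrast images at 0 and 10 h.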

[8] = target: Hepatocyte growth factor receptor (Canis lupus familiaris) (UniProt Q75ZY9); experiment: Inhibition of c-Met in MDCK cells assessed as HGF-induced cell scattering after 24 hrs by microscopic analysis; assay type: cell-based
In short: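 MDCK cells plated at 1,500/well in 96-well plates and allowed to form clusters over 24 h. Then 24 h with compound plus 50 ng/mL recombinant human HGF in FBS-free medium. Fixed in 4% paraformaldehyde 15 min at room temperature, stained with 0.2% crystal violet and imaged by microscopy.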

[9] = Antiproliferative activity against human EBC1 cells after 72 hrs; conditions: EBC-1, 72 h
MKN-45 = experiment: Antiproliferative activity against human MKN45 cells after 72 hrs; conditions: MKN-45, 72 h
[10] = target: TPR/MET fusion protein (Mus musculus) (UniProt P16056+F6ZDS4); experiment: Inhibition of TPR/Met in mouse NIH3T3 cells assessed as inhibition of p44/42 phosphorylation at 0.08 to 10 uM after 2 hrs by Western blotting analysis; assay type: cell-based; in short: as §3
[11] = target: T1, Hepatocyte growth factor receptor; experiment: Inhibition of c-Met in human MKN45 cells assessed as inhibition of p44/42 phosphorylation at 0.16 to 20 uM after 2 hrs by Western blotting analysis; assay type: cell-based; conditions: MKN-45; in short: as §3
[12] = target: T1, Hepatocyte growth factor receptor; experiment: Inhibition of c-Met phosphorylation in human EBC1 cells after 2 hrs by Western blotting analysis; assay type: cell-based
In short: (§4)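 Cells grown under regular conditions to exponential phase, exposed to compound at indicated concentrations for 2 h at 37°C, lysed in 1× SDS sample buffer. Lysates resolved on 10% SDS-PAGE and transferred to nitrocellulose for immunoblotting.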

[13] = target: T1, Hepatocyte growth factor receptor; experiment: Competitive inhibition of c-Met (unknown origin) at 1.3 to 160 uM by Lineweaver-Burk plot analysis in presence of ATP
In short: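 ATP-competition version of the poly(Glu,Tyr)4:1 ELISA kinase assay (60 min, 37°C, PY99 antibody detection, A490) run at various ATP concentrations; Lineweaver-Burk plot constructed.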

[14] = target: T1, Hepatocyte growth factor receptor; experiment: Inhibition of c-Met phosphorylation in human MKN45 cells after 2 hrs by Western blotting analysis; assay type: cell-based; conditions: MKN-45; in short: as §4
[15] = target: Vascular endothelial growth factor receptor 1 (Homo sapiens, UniProt P17948); experiment: Inhibition of FLT1 (unknown origin) using poly (Glu, Tyr) 4:1 as substrate after 60 mins by ELISA
In short: (§5)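 ELISA on wells precoated with 20 µg/mL poly(Glu,Tyr)4:1. Purified kinase with 10 µmol/L ATP in 50 mM HEPES pH 7.4, 50 mM MgCl₂, 0.5 mM MnCl₂, 0.2 mM Na₃VO₄, 1 mM DTT; 1% DMSO vehicle. 60 min at 37°C. Phosphotyrosine detected with PY99 antibody, then HRP anti-mouse IgG and o-phenylenediamine/H₂O₂, A490. Inhibition = [1−(A490/A490 control)]×100%; IC50 from curves.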

[16] = target: Vascular endothelial growth factor receptor 2 (Homo sapiens, UniProt P35968); experiment: Inhibition of KDR (unknown origin) using poly (Glu, Tyr) 4:1 as substrate after 60 mins by ELISA; in short: as §5
Ephrin type-A receptor 2 = Ephrin type-A receptor 2 (Homo sapiens, UniProt P29317); experiment: Inhibition of EPHA2 (unknown origin) using poly (Glu, Tyr) 4:1 as substrate after 60 mins by ELISA; in short: as §5
Sequence of Ephrin type-A receptor 2 (P29317 whole entry): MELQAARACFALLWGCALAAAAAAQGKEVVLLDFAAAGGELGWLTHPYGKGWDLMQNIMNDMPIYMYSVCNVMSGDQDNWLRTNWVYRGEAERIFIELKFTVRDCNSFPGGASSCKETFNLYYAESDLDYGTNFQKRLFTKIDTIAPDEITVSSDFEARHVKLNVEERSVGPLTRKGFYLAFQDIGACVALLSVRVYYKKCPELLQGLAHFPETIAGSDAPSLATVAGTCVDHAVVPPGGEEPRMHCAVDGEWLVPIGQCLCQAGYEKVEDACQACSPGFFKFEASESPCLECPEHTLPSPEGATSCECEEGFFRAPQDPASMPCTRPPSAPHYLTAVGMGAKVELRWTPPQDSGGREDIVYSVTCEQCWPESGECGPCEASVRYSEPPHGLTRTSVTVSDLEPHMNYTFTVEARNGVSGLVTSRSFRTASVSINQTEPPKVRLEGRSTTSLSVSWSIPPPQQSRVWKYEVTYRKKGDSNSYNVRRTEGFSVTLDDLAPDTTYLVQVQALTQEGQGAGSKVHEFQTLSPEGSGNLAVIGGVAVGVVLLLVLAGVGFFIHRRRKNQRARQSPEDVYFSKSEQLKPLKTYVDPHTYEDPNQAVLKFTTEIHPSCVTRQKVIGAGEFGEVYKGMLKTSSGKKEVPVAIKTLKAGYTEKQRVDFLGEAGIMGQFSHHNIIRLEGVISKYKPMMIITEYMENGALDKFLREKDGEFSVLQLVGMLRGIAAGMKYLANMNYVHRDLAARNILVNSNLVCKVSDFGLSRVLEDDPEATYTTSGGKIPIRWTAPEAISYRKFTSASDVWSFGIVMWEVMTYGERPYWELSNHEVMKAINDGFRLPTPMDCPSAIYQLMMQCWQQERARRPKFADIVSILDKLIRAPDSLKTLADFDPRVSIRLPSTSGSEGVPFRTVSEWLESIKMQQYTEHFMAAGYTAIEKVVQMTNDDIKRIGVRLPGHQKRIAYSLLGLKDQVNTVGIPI

[17] = target: Tyrosine-protein kinase ABL1 (Homo sapiens, UniProt P00519); experiment: Inhibition of Abl (unknown origin) using poly (Glu, Tyr) 4:1 as substrate after 60 mins by ELISA; in short: as §5
[18] = target: Proto-oncogene tyrosine-protein kinase Src (Homo sapiens, UniProt P12931); experiment: Inhibition of c-Src (unknown origin) using poly (Glu, Tyr) 4:1 as substrate after 60 mins by ELISA
In short: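 Purified kinase incubated with 10 µmol/L ATP in wells pre-coated with 20 µg/mL poly(Glu,Tyr)4:1. Reaction ran 60 min at 37°C. Phosphotyrosine detected with PY99 antibody, then HRP anti-mouse IgG and o-phenylenediamine/H₂O₂, read at 490 nm. IC50 taken from inhibition curves.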

[19] = target: Platelet-derived growth factor receptor beta (Homo sapiens, UniProt P09619); experiment: Inhibition of PDGFRbeta (unknown origin) using poly (Glu, Tyr) 4:1 as substrate after 60 mins by ELISA; in short: as §5
[20] = target: Platelet-derived growth factor receptor alpha (Homo sapiens, UniProt P16234); experiment: Inhibition of PDGFRalpha (unknown origin) using poly (Glu, Tyr) 4:1 as substrate after 60 mins by ELISA; in short: as §5
[21] = target: ALK tyrosine kinase receptor (Homo sapiens, UniProt Q9UM73); experiment: Inhibition of ALK (unknown origin) using poly (Glu, Tyr) 4:1 as substrate after 60 mins by ELISA; in short: as §5
[22] = target: T1, Hepatocyte growth factor receptor; experiment: Inhibition of c-Met (unknown origin) using poly (Glu, Tyr) 4:1 as substrate after 60 mins by ELISA
[23] = target: Epidermal growth factor receptor (Homo sapiens, UniProt P00533); conditions: HCC827, at 0.5 µM
Sequence of Epidermal growth factor receptor (P00533 whole entry): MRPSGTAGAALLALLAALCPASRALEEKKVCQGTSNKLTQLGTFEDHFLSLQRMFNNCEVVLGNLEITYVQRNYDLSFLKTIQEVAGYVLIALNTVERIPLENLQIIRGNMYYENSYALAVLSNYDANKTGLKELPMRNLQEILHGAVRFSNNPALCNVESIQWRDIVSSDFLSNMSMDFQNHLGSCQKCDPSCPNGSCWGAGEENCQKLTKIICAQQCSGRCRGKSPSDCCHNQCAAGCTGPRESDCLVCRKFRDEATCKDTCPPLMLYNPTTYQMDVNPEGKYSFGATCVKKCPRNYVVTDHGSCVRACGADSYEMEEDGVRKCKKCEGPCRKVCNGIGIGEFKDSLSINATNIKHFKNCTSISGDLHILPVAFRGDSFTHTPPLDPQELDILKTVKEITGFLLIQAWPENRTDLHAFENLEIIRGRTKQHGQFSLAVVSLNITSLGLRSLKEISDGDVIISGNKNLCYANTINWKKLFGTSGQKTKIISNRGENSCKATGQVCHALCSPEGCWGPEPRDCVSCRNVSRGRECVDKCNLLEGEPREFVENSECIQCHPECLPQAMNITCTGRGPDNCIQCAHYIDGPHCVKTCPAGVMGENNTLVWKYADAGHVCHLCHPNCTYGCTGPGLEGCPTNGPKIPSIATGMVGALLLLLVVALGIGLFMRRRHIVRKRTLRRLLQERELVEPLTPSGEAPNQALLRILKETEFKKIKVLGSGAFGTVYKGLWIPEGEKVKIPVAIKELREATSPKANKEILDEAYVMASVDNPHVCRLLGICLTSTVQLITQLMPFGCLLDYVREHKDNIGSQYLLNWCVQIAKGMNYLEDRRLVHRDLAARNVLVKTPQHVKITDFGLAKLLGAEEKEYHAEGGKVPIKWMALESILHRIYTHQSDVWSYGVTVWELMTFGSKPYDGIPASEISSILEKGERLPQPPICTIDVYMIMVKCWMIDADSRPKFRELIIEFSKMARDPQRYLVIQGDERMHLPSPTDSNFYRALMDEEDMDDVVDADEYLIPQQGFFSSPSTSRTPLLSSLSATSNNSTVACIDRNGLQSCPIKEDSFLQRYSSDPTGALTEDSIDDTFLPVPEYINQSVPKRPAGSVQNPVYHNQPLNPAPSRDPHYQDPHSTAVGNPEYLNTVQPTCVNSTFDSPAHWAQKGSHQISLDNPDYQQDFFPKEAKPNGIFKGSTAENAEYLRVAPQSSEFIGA

**Q.** With `C[C@@H](Sc1cc(-c2cnn(C3CCNCC3)c2)cnc1N)c1c(Cl)ccc(F)c1Cl` as the compound, how does the Vd [1] read?
**A.** 20 L/kg

**Q.** What about the bioavailability [2] of the same compound?
**A.** 12.8%

**Q.** And the clearance [3]?
**A.** 53 mL/min/kg

**Q.** And the half-life [4]?
**A.** 5.7 h

**Q.** And the Activity (Mus musculus)?
**A.** Non-toxic

**Q.** What about the inhibition [5] of the same compound?
**A.** Active

**Q.** And the inhibition [6]?
**A.** Active

**Q.** And the inhibition [7]?
**A.** Active

**Q.** And the inhibition [8]?
**A.** Dose-dependent effect

**Q.** And the IC50 [9]?
**A.** 710 nM

**Q.** What about the IC50 (MKN-45) of the same compound?
**A.** 290 nM

**Q.** What about the inhibition [10] of the same compound?
**A.** Active

**Q.** What about the inhibition [11] of the same compound?
**A.** Active

**Q.** What about the inhibition [12] of the same compound?
**A.** Dose-dependent effect

**Q.** And the inhibition [13]?
**A.** Active

**Q.** What about the inhibition [14] of the same compound?
**A.** Dose-dependent effect

**Q.** And the IC50 [15]?
**A.** > 1000 nM

**Q.** And the IC50 [16]?
**A.** > 1000 nM

**Q.** And the IC50 (Ephrin type-A receptor 2)?
**A.** > 1000 nM

**Q.** And the IC50 [17]?
**A.** > 1000 nM

**Q.** What about the IC50 [18] of the same compound?
**A.** > 1000 nM

**Q.** And the IC50 [19]?
**A.** > 1000 nM

**Q.** What about the IC50 [20] of the same compound?
**A.** > 1000 nM

**Q.** What about the IC50 [21] of the same compound?
**A.** 349 nM

**Q.** And the IC50 [22]?
**A.** 7.7 nM

**Q.** What about the inhibition [23] of the same compound?
**A.** Active
